Data reported in ChEMBL document CHEMBL1143313, “Synthesis of novel 4,6-di(substituted)amino-1,2-dihydro-1,3,5-triazine derivatives as topical antiseptic agents” (2009).

Tests used:
Type in all cases: functional
Escherichia coli [1] = assay: Bactericidal activity against Escherichia coli NIHJ JC-2 preincubated for 1 min before addition of growth medium measured after 40 to 48 hrs
Pseudomonas aeruginosa [2] = assay: Antibacterial activity against Pseudomonas aeruginosa PAO1
Procedure, shortened: (§1)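 Value is the minimal inhibitory concentration (MIC) against the test organism, read after 24 h of incubation.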

Staphylococcus aureus [3] = assay: Bactericidal activity against methicillin-resistant Staphylococcus aureus 97-115 preincubated for 1 min before addition of growth medium measured after 40 to 48 hrs
Procedure, shortened: (§2)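 Read-out is the minimal bactericidal concentration (MBC), taken after 1, 3 and 5 min contact of compound with the test organism.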

Pseudomonas aeruginosa [4] = assay: Bactericidal activity against Pseudomonas aeruginosa PAO1 preincubated for 3 mins before addition of growth medium measured after 40 to 48 hrs
Pseudomonas aeruginosa [5] = assay: Bactericidal activity against Pseudomonas aeruginosa PAO1 preincubated for 5 mins before addition of growth medium measured after 40 to 48 hrs
Staphylococcus aureus [6] = assay: Bactericidal activity against methicillin-resistant Staphylococcus aureus 97-115 preincubated for 5 mins before addition of growth medium measured after 40 to 48 hrs; procedure, shortened: as §2
Staphylococcus aureus [7] = assay: Antibacterial activity against methicillin-resistant Staphylococcus aureus 97-115 after 24 hrs
Procedure, shortened: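 Read-out is the minimal inhibitory concentration (MIC), taken after 24 h incubation with the test organism.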

Escherichia coli [8] = assay: Bactericidal activity against Escherichia coli NIHJ JC-2 preincubated for 5 mins before addition of growth medium measured after 40 to 48 hrs
Staphylococcus aureus [9] = assay: Antibacterial activity against Staphylococcus aureus 209PJC after 24 hrs; procedure, shortened: as §1
Escherichia coli [10] = assay: Antibacterial activity against Escherichia coli NIHJ JC-2 after 24 hrs; procedure, shortened: as §1
Staphylococcus aureus [11] = assay: Bactericidal activity against Staphylococcus aureus 209PJC preincubated for 3 mins before addition of growth medium measured after 40 to 48 hrs
Staphylococcus aureus [12] = assay: Bactericidal activity against Staphylococcus aureus 209PJC preincubated for 1 min before addition of growth medium measured after 40 to 48 hrs
Pseudomonas aeruginosa [13] = assay: Bactericidal activity against Pseudomonas aeruginosa PAO1 preincubated for 1 min before addition of growth medium measured after 40 to 48 hrs
Escherichia coli [14] = assay: Bactericidal activity against Escherichia coli NIHJ JC-2 preincubated for 3 mins before addition of growth medium measured after 40 to 48 hrs
Staphylococcus aureus [15] = assay: Bactericidal activity against methicillin-resistant Staphylococcus aureus 97-115 preincubated for 3 mins before addition of growth medium measured after 40 to 48 hrs; procedure, shortened: as §2
Staphylococcus aureus [16] = assay: Bactericidal activity against Staphylococcus aureus 209PJC preincubated for 5 mins before addition of growth medium measured after 40 to 48 hrs
Pseudomonas aeruginosa [17] = assay: Bactericidal activity against Pseudomonas aeruginosa 12 preincubated for 1 min before addition of growth medium measured after 40 to 48 hrs
Enterococcus [18] = assay: Bactericidal activity against vancomycin-resistant Enterococcus 49 preincubated for 1 min before addition of growth medium measured after 40 to 48 hrs; procedure, shortened: as §2
Staphylococcus aureus [19] = assay: Bactericidal activity against methicillin-resistant Staphylococcus aureus KM 97-108 preincubated for 5 mins before addition of growth medium measured after 40 to 48 hrs; procedure, shortened: as §2
Pseudomonas aeruginosa [20] = assay: Bactericidal activity against Pseudomonas aeruginosa 12 preincubated for 3 mins before addition of growth medium measured after 40 to 48 hrs
Staphylococcus aureus [21] = assay: Bactericidal activity against methicillin-resistant Staphylococcus aureus 97-53 preincubated for 3 mins before addition of growth medium measured after 40 to 48 hrs; procedure, shortened: as §2
Staphylococcus aureus [22] = assay: Bactericidal activity against methicillin-resistant Staphylococcus aureus 97-53 preincubated for 5 mins before addition of growth medium measured after 40 to 48 hrs; procedure, shortened: as §2
Enterococcus [23] = assay: Bactericidal activity against vancomycin-resistant Enterococcus 49 preincubated for 5 mins before addition of growth medium measured after 40 to 48 hrs; procedure, shortened: as §2
Staphylococcus aureus [24] = assay: Bactericidal activity against methicillin-resistant Staphylococcus aureus 97-53 preincubated for 1 min before addition of growth medium measured after 40 to 48 hrs; procedure, shortened: as §2
Pseudomonas aeruginosa [25] = assay: Bactericidal activity against Pseudomonas aeruginosa 12 preincubated for 5 mins before addition of growth medium measured after 40 to 48 hrs
Staphylococcus aureus [26] = assay: Bactericidal activity against methicillin-resistant Staphylococcus aureus KM 97-108 preincubated for 1 min before addition of growth medium measured after 40 to 48 hrs; procedure, shortened: as §2
Enterococcus [27] = assay: Bactericidal activity against vancomycin-resistant Enterococcus 49 preincubated for 3 mins before addition of growth medium measured after 40 to 48 hrs; procedure, shortened: as §2
Staphylococcus aureus [28] = assay: Bactericidal activity against methicillin-resistant Staphylococcus aureus KM 97-108 preincubated for 3 mins before addition of growth medium measured after 40 to 48 hrs; procedure, shortened: as §2

SMILES	MBC (Escherichia coli [1]) [µg/mL]	MIC (Pseudomonas aeruginosa [2]) [µg/mL]	MBC (Staphylococcus aureus [3]) [µg/mL]	MBC (Pseudomonas aeruginosa [4]) [µg/mL]	MBC (Pseudomonas aeruginosa [5]) [µg/mL]	MBC (Staphylococcus aureus [6]) [µg/mL]	MIC (Staphylococcus aureus [7]) [µg/mL]	MBC (Escherichia coli [8]) [µg/mL]	MIC (Staphylococcus aureus [9]) [µg/mL]	MIC (Escherichia coli [10]) [µg/mL]	MBC (Staphylococcus aureus [11]) [µg/mL]	MBC (Staphylococcus aureus [12]) [µg/mL]	MBC (Pseudomonas aeruginosa [13]) [µg/mL]	MBC (Escherichia coli [14]) [µg/mL]	MBC (Staphylococcus aureus [15]) [µg/mL]	MBC (Staphylococcus aureus [16]) [µg/mL]	also measured
CC(=O)O.CCCCCCCCNC1=NC(C)(C)NC(NCCc2ccccc2)=N1	6.3	25	> 100	6.3	3.1	> 100	1.6	3.1	0.8	25	12.5	50	6.3	3.1	> 100	12.5	
CCCCCCCCCCNC1=NC(C)(C)NC(NCCc2ccc(OC)cc2)=N1.Cl	3.1	50	25	3.1	1.6	6.3	0.8	1.6	0.4	50	12.5	50	3.1	1.6	6.3	6.3	
CC(=O)O.CCCCCCCCCNC1=NC(C)(C)NC(Nc2ccccc2)=N1	12.5	12.5	25	3.1	3.1	25	0.8	3.1	0.8	12.5	6.3	12.5	6.3	6.3	25	6.3	
CC(=O)O.CCCCCCCCCNC1=NC(C)(C)NC(NCCc2ccccc2)=N1	12.5	12.5	25	3.1	1.6	6.3	0.8	3.1	0.4	12.5	12.5	25	12.5	3.1	12.5	6.3	
CC(=O)O.CCCCCCCCNC1=NC(NCCCCC)=NC(C)(C)N1	12.5	25	6.3	3.1	3.1	3.1	1.6	6.3	1.6	25	3.1	3.1	6.3	6.3	3.1	3.1	
CC(=O)O.CCCCCCCCNC1=NC(C)(C)NC(NCCCC)=N1	50	50	25	25	12.5	12.5	3.1	12.5	1.6	25	12.5	25	50	25	12.5	6.3	
CC(=O)O.CCCCCCCCCCCCNC1=NC(C)(C)NC(NCC)=N1	12.5	50	25	3.1	3.1	6.3	1.6	3.1	0.8	12.5	3.1	3.1	3.1	3.1	12.5	1.6	
CC(=O)O.CCCCCCCCNC1=NC(C)(C)NC(NCc2ccc(C)cc2)=N1	12.5	12.5	25	6.3	3.1	12.5	0.4	6.3	0.4	12.5	3.1	6.3	12.5	6.3	25	3.1	MBC (Pseudomonas aeruginosa [17]): 6.3 µg/mL; MBC (Enterococcus [18]): 25 µg/mL; MBC (Staphylococcus aureus [19]): 25 µg/mL; MBC (Pseudomonas aeruginosa [20]): 6.3 µg/mL; MBC (Staphylococcus aureus [21]): 50 µg/mL; MBC (Staphylococcus aureus [22]): 25 µg/mL; MBC (Enterococcus [23]): 12.5 µg/mL; MBC (Staphylococcus aureus [24]): 50 µg/mL; MBC (Pseudomonas aeruginosa [25]): 3.1 µg/mL; MBC (Staphylococcus aureus [26]): 50 µg/mL; MBC (Enterococcus [27]): 25 µg/mL; MBC (Staphylococcus aureus [28]): 50 µg/mL
CC(=O)O.CCCCCCCCNC1=NC(C)(C)NC(Nc2ccccc2)=N1	12.5	50	25	12.5	6.3	12.5	1.6	6.3	1.6	25	6.3	25	25	6.3	12.5	6.3	
CC(=O)O.CCCCCCCNC1=NC(C)(C)NC(NCCCCCCC)=N1	6.3	50	25	1.6	1.6	12.5	0.8	3.1	0.8	12.5	6.3	6.3	3.1	3.1	25	3.1	
